ChEMBL document CHEMBL3525958 (Drug Metab Dispos, 2013)
Values belong to the compound of their own block, whether it stands above or below them.

What was measured:
[1] = Apparent permeability from apical to basolateral side of human Caco2 cells at 5 uM by liquid scintillation counting; conditions: Caco-2
[2] = Apparent permeability from basolateral to apical side of human Caco2 cells at 5 uM by liquid scintillation counting; conditions: Caco-2
BCRP [3] = test: Permeability in human Caco2 cells assessed as 11 uM BCRP inhibitor Ko134-mediated inhibition of digoxin at 5 uM by liquid scintillation counting; type: ADME, cell-based; conditions: Caco-2, with Ko134 11 uM
Outline: (§1)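 Caco-2 monolayers (passages 17–40, 13–22 days post-seeding) were used. Bidirectional transport ran for 2 h at 37°C, shaken at 50 rpm, in HBSS/10 mM HEPES pH 7.4. […] Inhibitors were present in both chambers: ketoconazole or cyclosporin A (20 or 50 µM), Ko134 (1 or 11 µM), or probenecid with the 20 µM runs. Results are % inhibition of efflux ratio.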

P-gp [4] = test: Apparent permeability in human Caco2 cells assessed as 50 uM P-gp inhibitor ketoconazole-mediated inhibition of digoxin efflux at 5 uM by liquid scintillation counting; type: ADME, cell-based; conditions: Caco-2 cells, with ketoconazole 50 uM; outline: as §1
P-gp [5] = test: Apparent permeability in human Caco2 cells assessed as 50 uM P-gp inhibitor cyclosporin A-mediated inhibition of digoxin efflux at 5 uM by liquid scintillation counting; type: ADME, cell-based; conditions: Caco-2 cells, with cyclosporin A 50 uM; outline: as §1
P-glycoprotein (human) = test: Efflux ratio of apparent permeability from basolateral to apical side over apical to basolateral side in pig LLC-PK1 cells expressing human P-glycoprotein at 5 uM by liquid scintillation counting; type: ADME, cell-based, Sus scrofa
BCRP [6] = test: Efflux ratio of apparent permeability from basolateral to apical side over apical to basolateral side in MDCK2 cells expressing human BCRP at 5 uM by liquid scintillation counting; type: ADME, cell-based, Canis lupus familiaris, MDCK-II; conditions: dog
Outline: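 MDCKII cells, mock or carrying human BCRP cDNA, were cultured 4 days on transwell inserts, with 10 mM sodium butyrate added 24 h before assay. Cells were pre-incubated 10 min in modified Krebs-Henseleit buffer with 5 mM glucose at 37°C. […] Samples were scintillation counted, and efflux ratio = PcB-A/PcA-B.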

[7] = Activity at human P-glycoprotein expressed in pig LLC-PK1 cells assessed as rate of transport at 10 uM after 60 mins by liquid scintillation counting; type: ADME, cell-based; conditions: llc-pk1, 1 h
Outline: (§2)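 Human P-gp-cDNA LLC-PK1 cells and vector-only (mock) cells were cultured on collagen-coated inserts for 7 days. […] Facilitated rate v = IA/(filter area × time), where IA is the net P-gp-dependent pmol transported.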

[8] = Activity at human P-glycoprotein expressed in pig LLC-PK1 cells at […] after 90 mins by liquid scintillation counting; type: ADME, cell-based
[9] = Activity at human P-glycoprotein expressed in pig LLC-PK1 cells assessed as rate of transport at 50 uM after 90 mins by liquid scintillation counting; type: ADME, cell-based; outline: as §2
[10] = Activity at human P-glycoprotein expressed in pig LLC-PK1 cells at 50 uM after 90 mins by liquid scintillation counting; type: ADME, cell-based
[11] = Activity at human P-glycoprotein expressed in pig LLC-PK1 cells at 25 uM after 90 mins by liquid scintillation counting; type: ADME, cell-based
[12] = Activity at human P-glycoprotein expressed in pig LLC-PK1 cells at 100 uM after 90 mins by liquid scintillation counting; type: ADME, cell-based
[13] = Activity at human P-glycoprotein expressed in pig LLC-PK1 cells assessed as rate of transport at […] after 90 mins by liquid scintillation counting; type: ADME, cell-based
[14] = Activity at human P-glycoprotein expressed in pig LLC-PK1 cells assessed as rate of transport at 5 uM after 90 mins by liquid scintillation counting; type: ADME, cell-based; outline: as §2
[15] = Activity at human P-glycoprotein expressed in pig LLC-PK1 cells assessed as rate of transport at 100 uM after 90 mins by liquid scintillation counting; type: ADME, cell-based; outline: as §2
[16] = Activity at human P-glycoprotein expressed in pig LLC-PK1 cells at 5 uM after 90 mins by liquid scintillation counting; type: ADME, cell-based
[17] = Activity at human P-glycoprotein expressed in pig LLC-PK1 cells assessed as rate of transport at 10 uM after 120 mins by liquid scintillation counting; type: ADME, cell-based; conditions: llc-pk1, 2 h; outline: as §2
[18] = Activity at human P-glycoprotein expressed in pig LLC-PK1 cells assessed as rate of transport at 10 uM after 90 mins by liquid scintillation counting; type: ADME, cell-based; outline: as §2
[19] = Activity at human P-glycoprotein expressed in pig LLC-PK1 cells assessed as rate of transport at 25 uM after 90 mins by liquid scintillation counting; type: ADME, cell-based; outline: as §2
[20] = Activity at human P-glycoprotein expressed in pig LLC-PK1 cells at 10 uM after 120 mins by liquid scintillation counting; type: ADME, cell-based; conditions: llc-pk1, 2 h
[21] = Activity at human P-glycoprotein expressed in pig LLC-PK1 cells at 10 uM after 60 mins by liquid scintillation counting; type: ADME, cell-based; conditions: llc-pk1, 1 h
[22] = Activity at human P-glycoprotein expressed in pig LLC-PK1 cells at 10 uM after 90 mins by liquid scintillation counting; type: ADME, cell-based
[23] = Oral bioavailability in human; type: ADME, organism-based; conditions: in vivo
[24] = Ratio of drug level in brain to blood in po dosed rat; type: ADME, organism-based
[25] = Oral bioavailability in rat; type: ADME, organism-based; conditions: in vivo
[26] = Ratio of Cmax in milk to plasma in lactating rat; type: ADME; conditions: female
[27] = Oral bioavailability in dog; type: ADME, organism-based, Canis lupus familiaris; conditions: in vivo
[28] = Ratio of AUC in milk to plasma in lactating rat; type: ADME; conditions: female, read-out: Ratio AUC
BCRP [29] = test: in vitro; conditions: human, Caco-2, with Ko134 11 uM

SMILES: C[C@H]1O[C@@H](O[C@H]2[C@@H](O)C[C@H](O[C@H]3[C@@H](O)C[C@H](O[C@H]4CC[C@@]5(C)[C@H](CC[C@@H]6[C@@H]5C[C@@H](O)[C@]5(C)[C@@H](C7=CC(=O)OC7)CC[C@]65O)C4)O[C@@H]3C)O[C@@H]2C)C[C@H](O)[C@@H]1O [DIGOXIN]
Papp A→B at 5 µM [1]: 2.3 ×10⁻⁶ cm/s
Papp B→A at 5 µM [2]: 20.5 ×10⁻⁶ cm/s
inhibition at 5 µM (BCRP [3]): 50%
inhibition at 5 µM (P-gp [4]): 100%
inhibition at 5 µM (P-gp [5]): 98%
efflux ratio at 5 µM (P-glycoprotein (human)): > 7

SMILES: COc1ccc(-n2nc(C(N)=O)c3c2C(=O)N(c2ccc(N4CCCC[14C]4=O)cc2)CC3)cc1
Drug transport [7]: 471 pmol/cm2/hr
Intrinsic activity [8]: 33 pmol
Drug transport [9]: 3194 pmol/cm2/hr
Intrinsic activity [10]: 1485 pmol
Intrinsic activity [11]: 548 pmol
Intrinsic activity [12]: 2772 pmol
Drug transport [13]: 71 pmol/cm2/hr
Drug transport [14]: 139 pmol/cm2/hr
Drug transport [15]: 5962 pmol/cm2/hr
Intrinsic activity [16]: 64 pmol
Drug transport [17]: 474 pmol/cm2/hr
Drug transport [18]: 360 pmol/cm2/hr
Drug transport [19]: 1179 pmol/cm2/hr
Intrinsic activity [20]: 294 pmol
Intrinsic activity [21]: 146 pmol
Intrinsic activity [22]: 167 pmol

SMILES: COc1ccc(-n2nc(C(N)=O)c3c2C(=O)N(c2ccc(N4CCCCC4=O)cc2)CC3)cc1 [APIXABAN]
bioavailability [23]: 50%
Kp [24]: < 0.1
bioavailability [25]: 30%
Kp [26]: 8
bioavailability [27]: 70%
Kp [28]: 30

Second part, the compound after the results:

efflux ratio at 5 µM (BCRP [6]): 10
SMILES: COc1cc2nc(N3CCN(C(=O)c4ccco4)CC3)nc(N)c2cc1OC [PRAZOSIN]

inhibition at 5 µM (BCRP [29]): 78%
SMILES: O=C1CN(/N=C/c2ccc([N+](=O)[O-])o2)C(=O)N1 [NITROFURANTOIN]
